{"source": "paper PMC7196279", "about": "(Biomedicine & pharmacotherapy = Biomedecine & …, 2020)", "key": {"[1]": {"molecular_target": "T1, macaque oxytocin receptor (qOTR) (Macaca mulatta, UniProt P56494)", "T1 sequence (P56494 1-389)": "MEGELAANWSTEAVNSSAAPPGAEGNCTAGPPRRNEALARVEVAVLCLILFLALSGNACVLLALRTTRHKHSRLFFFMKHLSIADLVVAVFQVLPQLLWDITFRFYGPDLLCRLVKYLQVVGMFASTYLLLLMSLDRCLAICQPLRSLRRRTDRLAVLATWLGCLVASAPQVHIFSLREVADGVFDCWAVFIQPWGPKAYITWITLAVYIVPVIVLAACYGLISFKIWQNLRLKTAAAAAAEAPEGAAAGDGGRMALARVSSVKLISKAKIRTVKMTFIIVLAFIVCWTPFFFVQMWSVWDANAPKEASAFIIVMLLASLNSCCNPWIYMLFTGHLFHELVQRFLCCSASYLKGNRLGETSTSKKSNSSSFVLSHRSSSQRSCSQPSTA", "test": "Ca2+ mobilization assay", "format": "cell-based"}, "[2]": {"test_system": "Ca^2+-activated K^+ channels", "conditions": "hOT receptor CHO cells, cited from earlier work"}, "[3]": {"test_system": "Ca^2+-activated K^+ channels", "format": "cell-based, Chinese hamster", "conditions": "hOT receptor CHO cells, inhibitor pretreatment"}, "[4]": {"test_system": "Ca^2+-activated K^+ channels", "conditions": "mOT receptor CHO cells, cited from earlier work"}, "[5]": {"test_system": "Ca^2+-activated K^+ channels", "format": "cell-based, Chinese hamster", "conditions": "qOT receptor CHO cells; for inhibition of AVP induced hyperpolarization / inhibition of Leu^8-OT induced hyperpolarization / inhibition of Pro^8-OT induced hyperpolarization: inhibitor pretreatment", "procedure,_shortened": "(§1)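 Receptor-expressing CHO-K1 cells were loaded with FMP Blue in Locke's buffer (pH 7.4) at 37 °C for 35 min. Paxilline, TRAM-34 and/or apamin were then added, followed by 10 min more incubation. Baseline was read for 60 s, then log concentrations of agonist were added and ex 530/em 565 nm was read every 2 s for 200 s. NS-1619 or SKA-31 stimulation followed paxilline (30 μM) or TRAM-34 pretreatment respectively. Response was FMIN − F0. N = 3 experiments, 10 replicates per dose.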"}, "[6]": {"test_system": "Ca^2+-activated K^+ channels", "format": "cell-based, Chinese hamster", "conditions": "tOT receptor CHO cells; for inhibition of AVP induced hyperpolarization / inhibition of Leu^8-OT induced hyperpolarization / inhibition of Pro^8-OT induced hyperpolarization: inhibitor pretreatment", "procedure,_shortened": "as §1"}, "[7]": {"test_system": "Ca^2+-activated K^+ channels", "format": "cell-based, Chinese hamster", "conditions": "mOT receptor CHO cells, inhibitor pretreatment"}, "[8]": {"test_system": "sarco/endoplasmic reticulum calcium ATPase (SERCA)", "format": "cell-based", "conditions": "all four lines, thapsigargin pretreatment 1 μM final concentration", "procedure,_shortened": "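Fluo-3 AM-loaded cells (60 min, 37 °C) were washed four times and treated with thapsigargin (1 μM final) for 5 min. The Ca2+ mobilization assay was then run with agonist concentration series, with untreated controls in parallel on the same plates. The Fluo-3 read was FMAX − F0. N = 3 experiments, five replicates per dose.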"}, "[9]": {"test_system": "sarco/endoplasmic reticulum calcium ATPase (SERCA)", "format": "cell-based", "conditions": "all four OT receptor cell lines, thapsigargin pretreatment", "procedure,_shortened": "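Cells were incubated with FMP Blue in Locke's buffer at 37 °C for 40 min. Thapsigargin was added, followed by 5 min more incubation. The membrane potential assay was then run with agonist concentration series. Fluorescence was read at ex 530/em 565 nm every 2 s for 200 s after a 60 s baseline. Response was FMIN − F0.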"}, "[10]": {"molecular_target": "Human Kappa-opioid (κO) receptor (Homo sapiens, UniProt P41145)", "sequence (P41145 whole entry)": "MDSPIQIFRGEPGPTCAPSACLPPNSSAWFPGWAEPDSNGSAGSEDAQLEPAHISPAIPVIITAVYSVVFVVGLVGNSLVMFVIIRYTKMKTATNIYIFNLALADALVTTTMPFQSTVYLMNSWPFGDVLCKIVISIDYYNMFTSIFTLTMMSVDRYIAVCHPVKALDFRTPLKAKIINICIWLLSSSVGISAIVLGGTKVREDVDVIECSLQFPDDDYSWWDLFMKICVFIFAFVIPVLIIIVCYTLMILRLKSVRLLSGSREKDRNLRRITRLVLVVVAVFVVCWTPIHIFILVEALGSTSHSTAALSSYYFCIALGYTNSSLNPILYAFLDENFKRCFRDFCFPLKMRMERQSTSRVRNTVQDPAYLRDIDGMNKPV", "test": "Membrane potential assay in κOR-CHO cells", "format": "cell-based", "conditions": "κOR-CHO cells pretreated with pertussis toxin"}, "Gi/o": {"test_system": "Gi/o", "format": "cell-based", "conditions": "PTX 150 ng/ml"}}, "note": "Read-outs that look alike come from different tables or passages of the source. Bridges are numbered along the chain shown (N, C = ends). Where no end group is shown, it is not given here.", "data": [{"compound": "NC(=O)CC[C@@H]1NC(=O)[C@H](Cc2ccccc2)NC(=O)[C@H](Cc2ccc(O)cc2)NC(=O)[C@@H](N)CSSC[C@@H](C(=O)N2CCC[C@H]2C(=O)N[C@@H](CCCN=C(N)N)C(=O)NCC(N)=O)NC(=O)[C@H](CC(N)=O)NC1=O", "note": "[AVP, arginine vasopressin]", "values": [{"measurement": "EC50", "setting": "[1]", "result": 49.8, "unit": "nM"}]}, {"compound": "Clc1ccccc1C(c1ccccc1)(c1ccccc1)n1cccn1", "note": "[TRAM-34]", "values": [{"measurement": "effect on hyperpolarizing response to KCa3.1 channel opener SKA31", "setting": "[2]", "result": "inhibited"}, {"measurement": "inhibition of AVP induced hyperpolarization", "setting": "[3]", "result": 61, "unit": "%"}, {"measurement": "effect on hyperpolarizing response to KCa3.1 channel opener SKA31", "setting": "[4]", "result": "inhibited"}, {"measurement": "inhibition of SKA-31 hyperpolarization", "setting": "[5]; 300 nM TRAM-34 pretreatment", "result": 92, "unit": "%"}, {"measurement": "inhibition of SKA-31 hyperpolarization", "setting": "[6]; 300 nM TRAM-34 pretreatment", "result": 78, "unit": "%"}, {"measurement": "inhibition of AVP induced hyperpolarization", "setting": "[6]", "result": 25, "unit": "%"}, {"measurement": "inhibition of Leu^8-OT induced hyperpolarization", "setting": "[6]", "result": 38, "unit": "%"}, {"measurement": "inhibition of Pro^8-OT induced hyperpolarization", "setting": "[6]", "result": 37, "unit": "%"}, {"measurement": "inhibition of AVP induced hyperpolarization", "setting": "[7]", "result": 33, "unit": "%"}]}, {"compound": "CC(C)(O)[C@H]1O[C@H]2CC[C@@]3(C)[C@@](O)(CC[C@H]4Cc5c([nH]c6ccccc56)[C@@]43C)C2=CC1=O", "note": "[paxilline]", "values": [{"measurement": "effect on BKCa activator NS-1619 response", "setting": "[2]", "result": "inhibited"}, {"measurement": "inhibition of AVP induced hyperpolarization", "setting": "[3]", "result": 52, "unit": "%"}, {"measurement": "effect on BKCa activator NS-1619 response", "setting": "[4]", "result": "inhibited"}, {"measurement": "block of NS-1619 evoked hyperpolarization", "setting": "[5]; 30 μM paxilline", "result": 72, "unit": "%"}, {"measurement": "inhibition of AVP induced hyperpolarization", "setting": "[5]", "result": 20, "unit": "%"}, {"measurement": "inhibition of Leu^8-OT induced hyperpolarization", "setting": "[5]", "result": 46, "unit": "%"}, {"measurement": "inhibition of Pro^8-OT induced hyperpolarization", "setting": "[5]", "result": 35, "unit": "%"}, {"measurement": "block of NS-1619 evoked hyperpolarization", "setting": "[6]; 30 μM paxilline", "result": 80, "unit": "%"}, {"measurement": "inhibition of AVP induced hyperpolarization", "setting": "[6]", "result": 13, "unit": "%"}, {"measurement": "inhibition of Leu^8-OT induced hyperpolarization", "setting": "[6]", "result": 38, "unit": "%"}, {"measurement": "inhibition of Pro^8-OT induced hyperpolarization", "setting": "[6]", "result": 39, "unit": "%"}, {"measurement": "inhibition of AVP induced hyperpolarization", "setting": "[7]", "result": 20, "unit": "%"}]}, {"compound": "C/C=C(/C)C(=O)O[C@H]1C(C)=C2[C@H]([C@@H]1OC(=O)CCCCCCC)[C@@](C)(OC(C)=O)C[C@H](OC(=O)CCC)[C@@]1(O)[C@H]2OC(=O)[C@@]1(C)O", "note": "[thapsigargin]", "values": [{"measurement": "effect on AVP and OT-analog evoked increases in Ca2+", "setting": "[8]", "result": "blocked"}, {"measurement": "effect on hyperpolarization produced by AVP, Leu^8-OT, and Pro^8-OT", "setting": "[9]", "result": "eliminated"}]}, {"compound": "Pertussis toxin", "values": [{"measurement": "effect on DynorphinA1-13-NH2 hyperpolarizing response", "setting": "[10]", "result": "abolished"}, {"measurement": "effect on AVP induced hyperpolarization", "setting": "Gi/o; any of the four cell lines (mOTR, tOTR, qOTR, hOTR)", "result": "did not inhibit"}, {"measurement": "effect on Leu^8-OT induced hyperpolarization", "setting": "Gi/o; tOT or qOT receptor cell lines", "result": "did not inhibit"}, {"measurement": "effect on Pro^8-OT induced hyperpolarization", "setting": "Gi/o; tOT or qOT receptor cell lines", "result": "did not inhibit"}]}, {"compound": "apamin: selective inhibitor of SKCa channels (CNCKAPETALCARRCQQH-NH2; disulfide 1-11, 3-15; UniProt P01500 28-45, looked up)", "values": [{"measurement": "contribution to (inhibition of) Leu^8-OT induced membrane hyperpolarization", "setting": "[2]; apamin pretreatment", "result": "≤ 15", "unit": "%"}, {"measurement": "contribution to (inhibition of) Pro^8-OT induced membrane hyperpolarization", "setting": "[2]; apamin pretreatment", "result": "≤ 15", "unit": "%"}, {"measurement": "inhibition of AVP induced hyperpolarization", "setting": "[3]", "result": "did not significantly affect"}, {"measurement": "inhibition of AVP induced hyperpolarization", "setting": "[3]; listed as Apamin", "result": "≤ 15", "unit": "%"}, {"measurement": "contribution to (inhibition of) Leu^8-OT induced membrane hyperpolarization", "setting": "[4]; apamin pretreatment", "result": "≤ 15", "unit": "%"}, {"measurement": "contribution to (inhibition of) Pro^8-OT induced membrane hyperpolarization", "setting": "[4]; apamin pretreatment", "result": "≤ 15", "unit": "%"}, {"measurement": "inhibition of AVP induced hyperpolarization", "setting": "[5]", "result": "did not significantly affect"}, {"measurement": "inhibition of Leu^8-OT induced hyperpolarization", "setting": "[5]", "result": "≤ 15", "unit": "%"}, {"measurement": "inhibition of Pro^8-OT induced hyperpolarization", "setting": "[5]", "result": "≤ 15", "unit": "%"}, {"measurement": "inhibition of AVP induced hyperpolarization", "setting": "[5]; listed as Apamin", "result": "≤ 15", "unit": "%"}, {"measurement": "inhibition of AVP induced hyperpolarization", "setting": "[6]", "result": "did not significantly affect"}, {"measurement": "inhibition of Leu^8-OT induced hyperpolarization", "setting": "[6]", "result": "≤ 15", "unit": "%"}, {"measurement": "inhibition of Pro^8-OT induced hyperpolarization", "setting": "[6]", "result": "≤ 15", "unit": "%"}, {"measurement": "inhibition of AVP induced hyperpolarization", "setting": "[6]; listed as Apamin", "result": "≤ 15", "unit": "%"}, {"measurement": "inhibition of AVP induced hyperpolarization", "setting": "[7]", "result": "did not significantly affect"}, {"measurement": "inhibition of AVP induced hyperpolarization", "setting": "[7]; listed as Apamin", "result": "≤ 15", "unit": "%"}]}]}
